In one series the test system is Mus musculus. Briefly: Toxicity in ip dosed CDF1 mouse. Type of series: organism-based. The conditions noted are these: in vivo. The essentials:
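Single-dose LD10 was found in concurrent toxicity controls using normal (non-tumor-bearing) mice, run alongside the L1210 survival experiment, with drug in physiological saline given ip.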

Series [1] relates to L1210. Description: Antineoplastic activity against mouse L1210 cells allografted in CDF1 mouse assessed as tumor growth inhibition at 24 mg/kg, ip administered on day 1 post-tumor cell implantation. Format: functional. The conditions noted are these: route intraperitoneal.
The test system of series [2] is L1210. Description: Antineoplastic activity against mouse L1210 cells allografted in CDF1 mouse assessed as increase in host life span at 24 mg/kg, ip administered on day 1 post-tumor cell implantation. Format: functional. To be noted: route intraperitoneal. The essentials:
(§1)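 Male CDF1 mice were inoculated ip with 10⁵ L1210 cells. Drug in physiological saline was given ip as a single dose on day 1 postimplant, at the maximum non-toxic dose relative to the concurrent LD10. There were 10 mice per test group and 30 in the control group, followed for 60 days. Median day of death counted dying mice only. Increase in life span excluded survivors.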

Series [3] deals with L1210. Description: Antineoplastic activity against mouse L1210 cells allografted in CDF1 mouse assessed as dose causing 50% 60-day host survival at 24 mg/kg, ip administered on day 1 post-tumor cell implantation. Type of series: functional. The conditions noted are these: route intraperitoneal. A digest of the protocol: as §1
Series [4] relates to L1210. Description: Antineoplastic activity against mouse L1210 cells allografted in CDF1 mouse assessed as median day of death at 24 mg/kg, ip administered on day 1 post-tumor cell implantation (reference value: 8 days). Format: functional. To be noted: route intraperitoneal. A digest of the protocol:
as §1

Series [5] in a line: Therapeutic index, ratio of ED50 for antineoplastic activity against mouse L1210 cells allografted in CDF1 mouse to LD10 for CDF1 mouse. The conditions noted are these: read-out: TI. The essentials: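 The therapeutic index is the fraction of the single-dose LD10 that gave 50% 60-day survival: ED50 divided by LD10. ED50 came from log-dose probit-survival plots in L1210-bearing male CDF1 mice (10⁵ cells ip, single ip dose in saline on day 1). LD10 came from concurrent toxicity controls.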

Bounds are passed on as bounds.

The record followed here is ChEMBL document CHEMBL3227977, “L-Chlorozotocin” (J Med Chem, 1979).

Broadly, the ED50 is the dose that gives a 50% effect, or the effect in half of the subjects.

As to `O=NN(CCCl)C(=O)N[C@H]1C(O)O[C@H](CO)[C@@H](O)[C@@H]1O` (some centres not stated) [CHLOROZOTOCIN], the LD10 in the series with Mus musculus was found to be 30 mg/kg. Also, the LCK result in the series on L1210 [1] is reported as “>=6”. Moreover, the Activity with L1210 [2] is given as 62%. In the series with L1210 [3], the ED50 is 21 mg/kg. In addition, the Time with L1210 [4] was 13 days. Moreover, the selectivity ratio in series [5] stood at 0.7.

In turn, `O=NN(CCCl)C(=O)N[C@@H]1C(O)O[C@@H](CO)[C@H](O)[C@H]1O` (some centres not stated) yielded an LD10 with Mus musculus of 33 mg/kg. The LCK result in the series with L1210 [1] is “>=6”. Further, in the series with L1210 [2], the Activity was determined as 87%. The ED50 with L1210 [3] came out at 21 mg/kg. In the series with L1210 [4], the Time turned out to be 15 days. For the same compound, the selectivity ratio in series [5] was found to be 0.64.
